Measurements: ChEMBL document CHEMBL1800054, “Thiazolides as novel antiviral agents. 1. Inhibition of hepatitis B virus replication” (J Med Chem, 2011)

Assays:
[1] = Cytotoxicity against human HepG2(2.2.15) cells after 24 hrs by neutral red dye uptake assay; assay type: cell-based; details: for CC50: hepg2 2.2.15, 24 h; for CC50 at 24 h: HepG2(2.2.15) cells
Summary of the method: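 Confluent chronically HBV-producing 2.2.15 cultures given nine consecutive daily doses of compound; neutral red dye uptake read 24 hr after the last dose.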

[2] = test system: Hepatitis B virus; test: Antiviral activity against Hepatitis B virus infected in human HepG2(2.2.15) cells assessed as decrease in extracellular viral DNA measured 24 hrs after last dose; assay type: functional, organism-based; details: HepG2 2.2.15, 24 h
Summary of the method: (§1)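 Confluent 2.2.15 cells (HepG2 line chronically producing HBV) in 96-well culture; nine consecutive daily doses of compound. HBV DNA (extracellular virion or intracellular replication intermediates) quantified by blot hybridization 24 hr after the last dose. Cytotoxicity measured by neutral red uptake 24 hr after the last dose.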

[3] = test system: Hepatitis B virus; test: Antiviral activity against Hepatitis B virus infected in human HepG2(2.2.15) cells assessed as decrease in intracellular viral DNA measured 24 hrs after last dose; assay type: functional, organism-based; details: HepG2 2.2.15, 24 h; summary of the method: as §1
[4] = Selectivity index, ratio CC50 for human HepG2(2.2.15) cells to EC90 for decrease in extracellular viral DNA in Hepatitis B virus infected human HepG2(2.2.15) cells; assay type: toxicity; details: read-out: Selectivity Index
Summary of the method: (§2)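 Ratio of CC50 to EC90 in confluent 2.2.15 cells treated with nine consecutive daily doses. Both read 24 hr after the last dose. CC50 = concentration halving neutral red uptake versus untreated cultures. EC values were run in triplicate.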

[5] = Selectivity index, ratio CC50 for human HepG2(2.2.15) cells to EC90 for decrease in intracellular viral DNA in Hepatitis B virus infected human HepG2(2.2.15) cells; assay type: toxicity, cell-based; details: read-out: Selectivity Index; summary of the method: as §2
[6] = Inhibition of CYP450; assay type: ADME
Summary of the method: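 Screened for inhibition against a panel of 14 CYP isozymes.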

[7] = test system: Blood; test: Metabolic stability in human blood after 1 hr; assay type: ADME, tissue-based
Summary of the method: (§3)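 Incubated 1 hour in human whole blood or plasma, then stability assessed.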

[8] = test system: Plasma; test: Metabolic stability in human plasma after 1 hr; assay type: ADME, cell-free; summary of the method: as §3
[9] = Metabolic stability in human liver microsomes assessed as compound remaining after 60 mins; assay type: ADME, Microsome; details: read-out: Stability
Summary of the method: (§4)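 Incubated 60 minutes with human liver microsomes or S9 fraction; read-out is percent of parent compound remaining.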

[10] = Metabolic stability in human liver S9 fraction assessed as compound remaining after 60 mins; assay type: ADME, subcellular; details: read-out: Stability; summary of the method: as §4
[11] = Protein binding in plasma; assay type: ADME, cell-free; details: read-out: PPB
[12] = test system: Plasma; test: Protein binding in human plasma; assay type: ADME, cell-free

SMILES | CC50 [1] [µM] | EC50 [2] [µM] | EC90 [2] [µM] | CC50 at 24 h [1] [µM] | EC50 [3] [µM] | EC90 [3] [µM] | selectivity ratio [4] | selectivity ratio [5] | inhibition (INH) [6] | Stability [7] | Stability [8] | remaining at 1 h [9] [%] | remaining at 1 h [10] [%] | fraction unbound [11] | PPB [12] [%]
O=C(Nc1nccs1)c1ccccc1O | 16 | > 10 | > 10 |  |  |  |  |  |  |  |  |  |  |  | 
CS(=O)(=O)c1cnc(NC(=O)c2ccccc2O)s1 |  | > 10 | > 10 | > 100 | > 10 |  |  |  |  |  |  |  |  |  | 
O=C(Nc1ncc(Cl)s1)c1ccccc1O | 38 | 0.33 | 0.89 |  | 1 | 2.9 | 43 | 13 |  |  |  |  |  |  | 
Cc1ccc(O)c(C(=O)Nc2ncc(Cl)s2)c1 |  | 0.33 | 0.83 | 100 | 0.9 | 2 | > 120 | > 51 | Not Active | Stable | Stable | 16 | 6 | < 0.01 | 
Cc1cccc(C(=O)Nc2ncc(Cl)s2)c1O | 100 | > 10 | > 10 |  | > 10 | > 10 |  |  |  |  |  |  |  |  | 
Cc1ccc(C(=O)Nc2ncc(Cl)s2)c(O)c1 |  | 1 | 3.3 | 100 | 2.7 | 6.3 | > 30 | > 16 |  |  |  |  |  |  | 
Cc1cccc(C(=O)Nc2ncc(Br)s2)c1O |  | 3.5 | 9 | > 100 | 7.6 | 22 | > 11 | > 4.5 |  |  |  |  |  |  | 
O=C(Nc1ncc(Br)s1)c1ccccc1O |  | 1.2 | 4 | > 100 | 2.9 | 8.7 | > 25 | > 12 |  |  |  |  |  |  | 
O=C(Nc1ncc(F)s1)c1ccccc1O | 51 | 3.1 | 12 |  |  |  | 4.3 |  |  |  |  |  |  |  | 
O=C(Nc1ncc(Br)s1)c1cccc(Cl)c1O | 30 | 0.32 | 2 |  | 0.59 | 3.9 | 15 | 7.7 |  |  |  |  |  |  | 
O=C(Nc1ncc(Br)s1)c1ccc(F)cc1O | 12 | 2.1 | 5.6 |  |  |  | 2.1 |  |  |  |  |  |  |  | 
O=C(Nc1ncc(Br)s1)c1cc(Cl)ccc1O | 45 | 0.21 | 1.1 |  | 3.5 | 11 | 41 | 4.1 |  |  |  |  |  |  | 
O=C(Nc1ncc(-c2ccc(Cl)cc2)s1)c1ccccc1O |  | > 10 | > 10 | > 100 | > 10 | > 10 |  |  |  |  |  |  |  |  | 
Cc1cccc(C(=O)Nc2nc(-c3ccccc3)cs2)c1O |  | 0.22 | 0.73 | > 100 | 7.8 | 30 | > 137 | 3.3 |  |  |  |  |  |  | 
O=C(Nc1nc(-c2ccccc2)cs1)c1cccc(Cl)c1O |  | 0.15 | 0.6 | > 100 |  |  | > 166 |  |  |  |  |  |  |  | 
CC(=O)Nc1cnc(NC(=O)c2ccccc2O)s1 |  | > 10 | > 10 | > 100 | > 10 | > 10 |  |  |  |  |  |  |  |  | 
CS(=O)(=O)c1csc(NC(=O)c2ccccc2O)n1 |  | > 10 | > 10 | > 100 |  |  |  |  |  |  |  |  |  |  | 

SMILES | CC50 [1] [µM] | EC50 [2] [µM] | EC90 [2] [µM] | CC50 at 24 h [1] [µM] | EC50 [3] [µM] | EC90 [3] [µM] | selectivity ratio [4] | selectivity ratio [5] | inhibition (INH) [6] | Stability [7] | Stability [8] | remaining at 1 h [9] [%] | remaining at 1 h [10] [%] | fraction unbound [11] | PPB [12] [%]
N#Cc1cnc(NC(=O)c2ccccc2O)s1 |  | 3.2 | 9.4 | > 100 | 5.5 | 14 | > 11 | > 7.1 |  |  |  |  |  |  | 
COC(=O)c1cnc(NC(=O)c2ccccc2O)s1 | 15 | > 10 | > 10 |  |  |  |  |  |  |  |  |  |  |  | 
O=C(Nc1ncc(C(F)(F)F)s1)c1ccccc1O |  | 3.8 | 11 | > 100 | 9.1 | 27 | > 9.1 | > 3.7 |  |  |  |  |  |  | 
CCOC(=O)Oc1ccccc1C(=O)Nc1ncc([N+](=O)[O-])s1 | 9.9 | 0.21 | 0.69 |  | 0.54 | 1.8 | 13 | 5.5 |  |  |  |  |  |  | 
CC(C)c1cnc(NC(=O)c2ccccc2O)s1 |  | > 10 | > 10 | > 100 | > 10 | > 10 |  |  |  |  |  |  |  |  | 
CC(=O)Oc1ccccc1C(=O)Nc1ccc(Br)cc1 |  | 0.76 | 3 | > 100 | 2.1 | 6.8 | > 33 | > 15 |  |  |  |  |  |  | 
Cc1cc([N+](=O)[O-])c(Cl)cc1NC(=O)c1ccccc1O | 89 | 0.28 | 0.73 |  | 0.66 | 1.7 | 122 | 52 |  |  |  |  |  |  | 
CC(=O)Oc1ccccc1C(=O)Nc1cc(C(F)(F)F)cc(C(F)(F)F)c1 |  | 3.8 | 14 | > 100 |  |  | > 7.1 |  |  |  |  |  |  |  | 
CC(=O)Oc1ccccc1C(=O)Nc1ccc(I)cc1 |  | 0.2 | 1.2 | > 100 | 0.73 | 3.3 | > 83 | > 30 |  |  |  |  |  |  | 
O=C(Nc1ccc([N+](=O)[O-])cc1)c1ccccc1O |  | > 10 | > 10 | > 100 |  |  |  |  |  |  |  |  |  |  | 
CC(=O)Oc1ccccc1C(=O)Nc1ccc(Cl)cc1 |  | 3.5 | 9.7 | > 100 |  |  | 11 |  |  |  |  |  |  |  | 
O=C(Nc1ccc(Cl)cc1)c1ccccc1O |  | > 10 | > 10 | > 100 |  |  |  |  |  |  |  |  |  |  | 
O=C(Nc1cc(C(F)(F)F)ccc1Cl)c1ccccc1O |  | 3.7 | 13 | > 100 |  |  |  |  |  |  |  |  |  |  | 
O=C(Nc1nc(-c2ccccc2)cs1)c1ccccc1O | 22 | 5.6 | 21 |  |  |  | 1 |  |  |  |  |  |  |  | 
O=C(Nc1ccc([N+](=O)[O-])cc1Cl)c1cc(Cl)ccc1O [NICLOSAMIDE] |  |  | > 10 | > 100 |  |  |  |  |  |  |  |  |  |  | 
O=C(Nc1ncc([N+](=O)[O-])s1)c1ccccc1O [TIZOXANIDE] |  | 0.15 | 0.58 | > 100 | 0.46 | 1.2 | > 172 | > 83 |  |  |  |  |  |  | > 95
